Test results from publication PMC3000965 (The Journal of Biological Chemistry, 2010).

Columns and labels:
HER2 = HER2 client protein degradation by immunoblot in H1650 cells; type: cell-based, human
Outline: (§1)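 H1650 cells were exposed to increasing concentrations of test compound for 6 h. They were lysed in RIPA buffer with protease inhibitors, protein was measured by BCA, and samples were run on 4–12% Bis-Tris SDS-PAGE and transferred to PVDF. Blots were probed with client-specific antibodies and detected by ECL. Bands were normalized to actin, and the fraction degraded was computed by densitometry against untreated samples.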

Hsp90 in SKOV-3 cells = assay: Hsp90 occupancy in SKOV-3 cells; type: cell-based, human; conditions: read-out: Hsp90 occupancy (EC50); SKOV-3, 6 h incubation
Outline: (§2)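 Cells were grown to 95% confluency and treated with test compound (0.01–10 μM) for 6 h at 37 °C. They were washed in cold PBS and lysed by freeze/thaw in binding buffer (20 mM Hepes pH 7.3, KCl, MgCl, EDTA, TCEP). Unbound drug was removed on prechilled spin columns. […], with total Hsp90 quantified by immunoblot against recombinant α/β standards. Average of two experiments.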

Hsp90 in H1650 cells = assay: Hsp90 occupancy in H1650 cells; type: cell-based, human; conditions: read-out: Hsp90 occupancy (EC50); H1650, 6 h incubation
Outline: as §2

RS4;11 cells = assay: Cell growth inhibition; type: cell-based; conditions: Homo sapiens, RS4-11, 72 h, read-out: Cell growth inhibition (GI50)
Outline: (§3)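 Cells grown in RPMI 1640 with 10% FBS at 37 °C, 5% CO2. Seeded at 10,000 cells/well, held 24 h, then exposed to increasing concentrations of test compound for 72 h. Viability read by CellTiter-Glo luminescence and normalized to DMSO vehicle control to give GI50.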

mEGFR [1] = assay: mEGFR protein degradation in H1650 tumor xenografts; type: in vivo, mice; conditions: 100 mg/kg single dose
Outline: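 Nude mice bearing H1650 flank xenografts received a single i.v. dose of test compound (100 mg/kg). They were sacrificed at time points from 1 to 48 h post dose (n = 3; vehicle n = 2). Tumors were snap-frozen in liquid nitrogen, stored at −80 °C, and EGFR protein levels in tumor tissue were assessed by immunoblot. Data are averages ± S.D.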

SKOV-3 cells = assay: Cell growth inhibition; type: cell-based; conditions: Homo sapiens, SK-OV-3, 72 h, read-out: Cell growth inhibition (GI50)
Outline: as §3

[2] = Plasma and tumor PK in H1650 tumor-bearing mice; type: in vivo
Outline: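 Nude mice bearing H1650 xenografts received a single i.v. dose of test compound (100 mg/kg). Plasma and tumors were collected at time points from 1 to 48 h (n = 3). Tumors were homogenized in ice-cold, nitrogen-sparged 1:1 acetonitrile : 150 mM citrate/EDTA/ascorbate, pH 3, then filtered and diluted 1:1 in citrate buffer with 25 ng/ml deuterated internal standard. Parent compound and two active metabolites were quantified by LC-MS/MS.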

H1650 cells = assay: Cell growth inhibition; type: cell-based; conditions: Homo sapiens, NCI-H1650, 72 h, read-out: Cell growth inhibition (GI50)
Outline: as §3

H1975 cells = assay: Cell growth inhibition; type: cell-based; conditions: Homo sapiens, NCI-H1975, 72 h, read-out: Cell growth inhibition (GI50)
Outline: as §3

Hsp90 in RS4;11 cells = assay: Hsp90 occupancy in RS4; type: cell-based, human; conditions: read-out: Hsp90 occupancy (EC50); RS4;11, 6 h incubation
Outline: as §2

cRaf = cRaf client protein degradation by immunoblot in H1650 cells; type: cell-based, human; conditions: 10 μM (highest concentration tested), 6 h
Outline: as §1

mEGFR [3] = assay: mEGFR client protein degradation by immunoblot in H1650 cells; type: cell-based, human; conditions: read-out: mEGFR degradation EC50, 6 h
Outline: as §1

[4] = system: Hsp90 in H1650 tumor xenografts; assay: Hsp90 occupancy in H1650 tumor xenografts; type: in vivo, mice; conditions: 100 mg/kg single dose
Outline: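 Male athymic nude mice (6–8 weeks) carried flank xenografts from 1 × 10^7 H1650 cells. They received a single i.v. dose of test compound (100 mg/kg) and were sacrificed at time points from 1 to 48 h (n = 3; vehicle n = 2). Tumors were snap-frozen and powdered, and ~10 mg was homogenized in chilled binding buffer and clarified at 14,000 × g, 4 °C.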

Hsp90 in H1975 cells = assay: Hsp90 occupancy in H1975 cells; type: cell-based, human; conditions: read-out: Hsp90 occupancy (EC50); H1975, 6 h incubation
Outline: as §2

Hsp90 = conditions: cited from earlier work
Akt = Akt client protein degradation by immunoblot in H1650 cells; type: cell-based, human; conditions: 10 μM (highest concentration tested), 6 h
Outline: as §1

Hsp90 in SK-BR-3 lysates = assay: Dissociation of [3H]17-AAG from Hsp90 in SK-BR-3 lysates; type: binding, human; conditions: 4 °C
Purified Hela Hsp90 [5] = assay: Dissociation of [3H]17-AAG from purified Hsp90; type: binding, human
Purified Hela Hsp90 [6] = assay: Association of [3H]17-AAG to purified Hsp90; type: binding, human
[7] = system: Hsp90 in SK-BR-3 cell lysate; assay: Association of [3H]17-AAG to Hsp90 in SK-BR-3 lysate; type: binding, human; conditions: 4 °C, 10 μM 17-AAG

For C=CCNc1c(O)cc2c(O)c1C[C@@H](C)C[C@H](OC)[C@H](O)[C@@H](C)/C=C(\C)[C@H](OC(N)=O)[C@@H](OC)/C=C\C=C(/C)C(=O)N2 [IPI-504], the HER2 degraded (HER2; 30 nM IPI-504, 6 h) was > 90%, the EC50 (HER2; read-out: HER2 degradation EC50, 6 h) was 11 nM and the EC50 (Hsp90 in SKOV-3 cells) was 44 nM. The EC50 (Hsp90 in H1650 cells) was 30 nM, the GI50 (RS4;11 cells) was 2000 nM and the “time after which mEGFR protein degradation was observed” value (mEGFR [1]) was 2 h. The “time of re-emergence of mEGFR protein expression” value (mEGFR [1]) was 24 h, the GI50 (SKOV-3 cells) was 52 nM and the “IPI-504 and its metabolites in plasma” value ([2]; 24 h post dose, plasma) was “barely detectable”. The “IPI-504 and its metabolites in tumors” value ([2]; 36 h post dose, 100 mg/kg, tumor) was “high concentrations”, the “tumor PK concentrations of IPI-504” value ([2]; at 24 to 48 h, tumor) was ~1 µM and the GI50 (H1650 cells) was 37 nM. The GI50 (H1975 cells) was 51 nM, the EC50 (Hsp90 in RS4;11 cells) was 644 nM and the cRaf maximal degradation (cRaf) was ≤ 42%. For the same molecule, the EC50 (mEGFR [3]) was 213 nM, the “time by which Hsp90 occupancy declined to background levels” value [4] was ≤ 48 h and the “time up to which significant Hsp90 occupancy was observed” value [4] was “up to 12 h”. The EC50 (Hsp90 in H1975 cells) was 74 nM, the “affinity for Hsp90 higher than 17-AAG” value (Hsp90) was 50 fold and the Akt maximal degradation (Akt) was ≤ 54%.

With C=CCNC1=C2C[C@@H](C)C[C@H](OC)[C@H](O)[C@@H](C)/C=C(\C)[C@H](OC(N)=O)[C@@H](OC)/C=C\C=C(/C)C(=O)NC(=CC1=O)C2=O [17-AAG, 17-allylamino-17-demethoxygeldanamycin] the dissociation half-life (Hsp90 in SK-BR-3 lysates) was 36 h, the “dissociation t½” value (Purified Hela Hsp90 [5]; 4 °C) was 1680 min and the dissociation half-life (Purified Hela Hsp90 [5]; 37 °C) was 8 min. For the same molecule, the “rate of dissociation slower than rate of association” value (Purified Hela Hsp90 [6]; 10 μM 17-AAG at 4 °C) was ~100 fold, the “time at which drug binding reached equilibrium” value (Purified Hela Hsp90 [6]; 4 °C, 10 μM 17-AAG) was ≤ 40 min and the “association t½” value (Purified Hela Hsp90 [6]; 4 °C, 10 μM 17-AAG, 100 nM Hsp90) was 6 min. For the same molecule, the “time at which drug binding reached equilibrium” value [7] was ≤ 130 min and the “association t½” value ([7]; ∼100 nM Hsp90 in lysate) was 19 min.
